In the library only some 0.89% were active in any assay of this set; here they are far more common.
ABCB6 inh MLPCN: blocks the human ABCB6 transporter; fluorescence ratio to DMSO, % at 10 µM; 0.19% of 360,000 active; K562-ABCB6 porphyrin accumulation, flow cytometry, 1 h; stronger effect = lower value;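 active = fluorescence ratio to DMSO below 75%, the collection mean minus 3 SD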;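 note: signal is porphyrin accumulated inside mitochondria; 100% equals median channel fluorescence of DMSO control wells; lower ratio means ABCB6 inhibition with less porphyrin fluorescence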
Target sequence (Q9NP58 whole entry, looked up): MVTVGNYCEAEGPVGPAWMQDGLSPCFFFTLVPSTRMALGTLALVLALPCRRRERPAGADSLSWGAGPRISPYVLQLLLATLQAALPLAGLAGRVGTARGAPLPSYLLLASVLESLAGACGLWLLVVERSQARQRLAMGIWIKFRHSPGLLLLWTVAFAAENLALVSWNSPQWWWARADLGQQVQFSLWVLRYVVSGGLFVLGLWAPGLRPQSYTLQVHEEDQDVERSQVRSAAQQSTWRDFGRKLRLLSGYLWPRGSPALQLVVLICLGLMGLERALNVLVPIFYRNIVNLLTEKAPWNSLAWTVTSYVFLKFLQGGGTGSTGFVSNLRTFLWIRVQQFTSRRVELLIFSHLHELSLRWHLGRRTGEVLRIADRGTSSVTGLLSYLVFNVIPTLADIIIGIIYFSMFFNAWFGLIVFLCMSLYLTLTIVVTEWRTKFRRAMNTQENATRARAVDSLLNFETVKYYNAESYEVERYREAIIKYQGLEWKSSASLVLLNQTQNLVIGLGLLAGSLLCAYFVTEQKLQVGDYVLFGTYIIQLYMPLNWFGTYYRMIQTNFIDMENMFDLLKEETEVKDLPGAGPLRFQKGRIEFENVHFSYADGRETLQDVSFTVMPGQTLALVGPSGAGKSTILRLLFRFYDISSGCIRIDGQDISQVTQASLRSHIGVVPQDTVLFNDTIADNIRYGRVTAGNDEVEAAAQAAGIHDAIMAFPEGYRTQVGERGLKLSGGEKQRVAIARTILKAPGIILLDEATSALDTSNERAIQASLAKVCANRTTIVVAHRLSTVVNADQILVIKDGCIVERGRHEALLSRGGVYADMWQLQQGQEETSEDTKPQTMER
hiPSC survival: hiPSC single-cell survival enhancement | AID 602274 | ATPlite luminescence; 100% = ROCK inhibitor wells, 0% = DMSO | survival enhancement, % at 20 µM | 0.044% of 360,000 active; in the data active = survival enhancement above about 18%;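 note: cells exposed to compounds for 16 hours before the ATP read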
Arr AP2 block: human beta-arrestin and AP2 interaction inhibition; FITC-arrestin peptide / GST-AP2 beads, flow cytometry; AP2 beta2 appendage carries R879A mutation; inhibition, % at 10 µM; 0.31% of 340,000 active;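 active = inhibition above a set limit, near 3 SD of compounds lacking own fluorescence, cut at about 54% in these data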;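 note: plate controls were DMSO wells for no effect and 5 µM unlabelled arrestin peptide for full effect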
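Measured by: flow cytometry, FL1 (488/535 nm); Material: AP2 appendage R879A on GSH beads; Evaluation: percent response; Timing: pre-incubation 12 min, peptide binding 1 h, room temperature; Also added: 50 nM FITC-arrestin peptide; Medium: PBS with 0.05% Tween 20 and 0.1% BSA.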
PG9 binder: small molecules binding HIV-1 gp120 antibody PG9. 0.43% of 360,000 active. TR-FRET gp120-PG9 antibody binding. inhibition, % at 6.7 µM. AID 624416; in the data active = inhibition above about 8.5%
Arr-AP2 CP1: human beta-arrestin and AP2 interaction inhibition, cherry pick; GST-AP2 beads, FITC arrestin peptide binding, flow cytometry; GST-fused beta2-adaptin appendage, R879A mutant; inhibition, % at 10 µM; 2% of 1,300 active; shares compounds with Arr AP2 block;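 active = inhibition above a set limit, roughly 3 SD of non-fluorescent compound noise, cut at about 38% in these data; inactive = inhibition at or below that limit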;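 note: loss of bead fluorescence from 50 nM FITC arrestin peptide bound to appendage; 0% = negative control wells and 100% = excess unlabelled arrestin peptide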
GST-FITC bead: counter-screen for beta-arrestin AP2 inhibitors: GST-GSH bead binding | shares compounds with Arr AP2 block | GST-fluorescein binding to GSH beads, fluorescence | inhibition, % at 10 µM | 2% of 1,300 active | AID 588338;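 active = inhibition above 50%, about 3 SD of the inhibition seen with non-fluorescent compounds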;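 note: fluorescein maleimide labelled GST captured on 4 micron glutathione beads; higher means more loss of bead fluorescence from quenching or blocked binding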
Starred values were filed as active, the others as inactive; x = no result shown.

SMILES | ABCB6 inh MLPCN | hiPSC survival | Arr AP2 block | PG9 binder | Arr-AP2 CP1 | GST-FITC bead
CCOC(=O)C1=C(COC(=O)Cc2ccc(OC)c(OC)c2)NC(=O)NC1C (stereo not given) | 95 | 0 | 38 | -1 | -7 | 3
C[C@H]1CN([C@@H](C)CO)C(=O)c2cc(Br)cnc2O[C@H]1CN(C)C(=O)C1CC1 | 100 | 3 | x | -1 | x | x
COc1ccc2nc(C)cc(N3CCN(S(=O)(=O)c4ccccc4F)CC3)c2c1 | 91 | 1 | 62* | 1 | -4 | -6
CCOC(=O)C1=C(COC(=O)Cc2ccccc2)NC(=O)NC1C (stereo not given) | 98 | 0 | 9 | -2 | 20 | -8
O=C(N[C@H](C(=O)N1CCC[C@H]1C(=O)NCCc1ccccc1Cl)c1ccccc1)c1cccs1 | x | x | x | 2 | x | x
Cn1c(N)c(C(=O)COC(=O)c2cncc(Br)c2)c(=O)n(C)c1=O | 100 | 0 | 61* | -2 | -9 | 6
COc1cc(CC(=O)OCC(=O)N2CCCCC2)cc(OC)c1OC | 101 | 1 | 58* | -1 | 1 | -5
COc1ccc(C(C(=O)NC2CCCCC2)N(C(=O)c2ccco2)c2ccc(-n3cnnn3)c(C)c2)cc1 (stereo not given) | 101 | 2 | 2 | 1 | x | x
COc1cccc(C2NC(=S)N(Cc3ccc(Br)cc3)C(C)=C2C(C)=O)c1 (stereo not given) | x | x | x | -2 | x | x
COC(=O)c1cc2c(c3c4ccccc4n(S(=O)(=O)c4ccccc4)c13)C(=O)N(Cc1ccc(N(C)C)cc1)C2 | x | x | x | -2 | x | x
O=C(COc1ccccc1Cl)N(Cc1cccs1)C1CCS(=O)(=O)C1 (stereo not given) | 93 | 0 | 58* | 1 | 19 | -7
COc1ccc(C(=O)NC2CCSc3ccccc32)cc1 (stereo not given) | 103 | 0 | 25 | -2 | x | x
Cc1ccccc1C(=O)Nc1c(C(=O)N(CCN(C)C)Cc2ccco2)oc2ccccc12 | 98 | 0 | 58* | 0 | -6 | 2
O=C(O)C1CCCN1C(=O)c1cccc(Cl)c1 (stereo not given) | x | x | x | -1 | x | x
c1ccc(Sc2ncnc3ccccc23)cc1 | 95 | 0 | -9 | 1 | x | x
Cc1c(C(=O)N/N=C/c2ccc(N(C)C)cc2)[nH]c2ccc(Cl)cc12 | 96 | -1 | 90* | -2 | 14 | -7
O=C(CCC(=O)N1CCCCC1)Nc1ccc(Cl)c(Cl)c1 | 102 | 0 | 85* | -2 | -1 | -4
Cc1cc(NC(=O)c2ccc(N3CCCC3)c([N+](=O)[O-])c2)no1 | 108 | 5 | 98* | -1 | -3 | 23
CCc1ccc2[nH]c(=O)c(CN(CCN(CC)CC)C(=S)NCc3ccco3)cc2c1 | 98 | -1 | 55* | 0 | 9 | -7
CCOc1ccc(Cc2noc3c2C(=O)CC(C)(C)C3)cc1OCC | 104 | 0 | 57* | 0 | 9 | -4
O=S1(=O)N=C(N(CCO)/N=C/c2ccccc2)c2ccccc21 | 101 | -1 | 60* | -4 | 2 | 28
O=C(Cc1c[nH]c2ccccc12)Nc1ccc(Nc2cccnc2)c(-c2ccc(OC(F)(F)F)cc2)c1 | x | x | x | 0 | x | x
COc1ccc2nc(C)[nH]c(=O)c2c1 | 97 | 0 | 8 | 0 | x | x
CCn1c(=O)n(CC)c2cc(N3CCCC3)c(NC(=O)c3cccc(Cl)c3)cc21 | 96 | 1 | 4 | -3 | -7 | 0
Cc1ccc(NC(=O)Nc2cnccn2)cc1C | 97 | 0 | 9 | 0 | 3 | -2
SMILES | ABCB6 inh MLPCN | hiPSC survival | Arr AP2 block | PG9 binder | Arr-AP2 CP1 | GST-FITC bead
C[C@@H]1COc2cc(N3CCCCC3)ccc2S(=O)(=O)N1 | x | x | x | -1 | x | x
CC(=O)O[C@@H]1C=C[C@@H](C#Cc2ccc(C(C)(C)C)cc2)O[C@@H]1COC(=O)Nc1ccccc1 | x | x | x | -2 | x | x
CC(=O)Nc1ccc(NC(=O)C(C)OC(=O)c2ccc3[nH]c(C)c(C)c3c2)cc1 (stereo not given) | 94 | 0 | 57* | -1 | -7 | -6
CCN(CC)C(=O)c1cccc(NC(=O)CCc2nc3sc4c(c3c(=O)[nH]2)CCCC4)c1 | 100 | 0 | 10 | 0 | x | x
COc1ccc(Cn2cc(CN3[C@@H](c4ccccc4)COc4cc(Br)ccc4S3(=O)=O)nn2)cc1 | x | x | x | 2 | x | x
CCN(C(=O)Cn1cnc2c1c(=O)n(C)c(=O)n2C)C1CCCCC1 | 96 | 0 | 61* | 0 | -2 | -12
Oc1[nH]c2c(Cl)cc(Cl)cc2c1N=NC(=S)NCC1CCCO1 (stereo not given) | 91 | 0 | 104* | -4 | 20 | 1
CC(C)(C)C(=O)c1c(N)[nH]c(C(=O)c2ccccc2)c1-c1ccc([N+](=O)[O-])cc1 | x | x | x | -2 | x | x
COC(=O)C1=C(C)N(Cc2ccc(F)cc2)C(=S)NC1c1cccc(OC)c1 (stereo not given) | x | x | x | 0 | x | x
Cc1ccc2[nH]c(=O)c(CN(CCN3CCOCC3)C(=O)Nc3ccc(F)cc3)cc2c1 | 108 | 0 | 6 | 0 | x | x
O=C(Nc1ccc(Cl)cc1[N+](=O)[O-])c1ccc2c(c1)OCCO2 | 102 | 1 | 63* | -2 | 11 | 19
Cc1c(Cl)cccc1NC(=O)Nc1ccc(C(N)=O)cc1 | 96 | -3 | 104* | 1 | 0 | 5
CC(/C=N/Nc1nc2ccccc2[nH]1)=C\c1ccccc1 | 87 | -3 | 107* | -5 | 1 | 9
CCCN1CCC(=O)N(CCOc2ccccc2)CC1 | 97 | -1 | -7 | 0 | x | x
CCOC(=O)C1=C(COC(=O)CCc2ccc(F)cc2)NC(=O)NC1C (stereo not given) | 97 | -2 | 1 | 1 | 3 | -2
CN(C)Cc1c(O)ccc2c3c(c(=O)oc12)CCCCC3 | 92 | 2 | 0 | 2 | x | x
CCOc1ccccc1CNC(=O)CCCn1ncn2c(cc3occc32)c1=O | 98 | 0 | 64* | 0 | 9 | 1
CC(C)(C)NC(=O)NC(=O)CN1CCCCCCC1 | 94 | 0 | 62* | -2 | -12 | -4
CC[C@H](NC(=O)[C@@H](Cc1ccccc1)NC(=O)[C@H]1O[C@@H](n2cnc3c(=O)[nH]c(N)nc32)[C@H](O)[C@@H]1O)c1ccccc1 | x | x | x | -7 | x | x
Cc1c(Cl)cccc1NC(=O)Nc1ccccc1C(N)=O | 102 | -1 | -1 | 0 | x | x
COc1ccc(CC(=O)NNC2=Nc3cccc4cccc2c34)cc1 | 99 | 0 | 58* | -4 | 2 | -3
CCN(Cc1ccccc1)C(=O)c1cc(S(=O)(=O)N2CCOCC2)ccc1N1CCCC1 | 94 | 0 | 57* | -1 | -11 | -2
CC(C)(C)NC(=O)/C(=C/c1ccco1)c1ccccc1 | 94 | -4 | 88* | 0 | 9 | -2

Source: PubChem (several laboratories)
